Bioassay records deposited in PubChem BioAssay by several laboratories.
FID counter = fluorescent intercalator displacement, NS3 helicase counter-screen; 290,000 tested, 0.17% active; DNA fluorescent intercalator displacement, fluorescence; inhibition, % at 7.9 µM; AID 1845; in the data active = inhibition above about 37%;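 also: 0% = vehicle and 100% = reference compound; higher means more ethidium bromide displaced from hairpin DNA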
GPR7 antagonist = antagonists of human GPR7 (neuropeptides B/W receptor 1); 290,000 tested, 1.1% active; inhibition, % at 4.4 µM; AID 1861; GPR7-expressing cells, fluorescence antagonist assay; in the data active = inhibition above about 16%, passing the limit was not always enough;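 also: cells stimulated with the agonist NPW; 0% = agonist with vehicle and 100% = vehicle without agonist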
NS3 helicase inh = blocks Hepatitis C virus NS3 helicase unwinding; NS3 helicase DNA unwinding, Cy5 molecular beacon fluorescence; inhibition, % at 10.9 µM; AID 1800; 290,000 tested, 0.56% active;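 active = inhibition above the mean of all tested compounds plus 3 SD, set per campaign, cut at about 35% in these data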;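 also: 0% = DMSO wells and 100% = thioflavine S control wells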
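System: Hepatitis C virus NS3 helicase domain fragment enzyme | Reagent: Annealed dual-labelled DNA beacon duplex, ATP-started | Compound dosing: 10.9 µM single point, 0.8% DMSO | Incubation: 1 h reaction at 25 °C, ATP-initiated | Technique: Cy5 fluorescence | Evaluation: Percent inhibition from t60/t0 fluorescence ratio | Benchmarks: Low DMSO, high thioflavine S at 110 µM | Replication: Singlicate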
DAGLB inhibitor = diacylglycerol lipase beta (human) inhibition | Q8NCG7 | HEK293T DAGLB membrane lysate, EnzChek fluorogenic substrate | inhibition, % at 5.17 µM | 340,000 tested, 0.059% active; in the data active = inhibition above about 34%;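 also: 0% = enzyme with vehicle and 100% = wells lacking enzyme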
GRK2 inh = blocks RNA aptamer binding to human GRK2; 330,000 tested, 0.59% active; inhibition of aptamer binding, % at 10 µM; P25098; bead flow cytometry, FAM-aptamer displacement from GRK2;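 active = inhibition of aptamer binding above 40%, roughly 3 SD of noise, on plates passing a quality check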;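 also: median bead fluorescence of bound FAM aptamer so fluorescent compounds give negative values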
Target sequence (P25098 whole entry, looked up): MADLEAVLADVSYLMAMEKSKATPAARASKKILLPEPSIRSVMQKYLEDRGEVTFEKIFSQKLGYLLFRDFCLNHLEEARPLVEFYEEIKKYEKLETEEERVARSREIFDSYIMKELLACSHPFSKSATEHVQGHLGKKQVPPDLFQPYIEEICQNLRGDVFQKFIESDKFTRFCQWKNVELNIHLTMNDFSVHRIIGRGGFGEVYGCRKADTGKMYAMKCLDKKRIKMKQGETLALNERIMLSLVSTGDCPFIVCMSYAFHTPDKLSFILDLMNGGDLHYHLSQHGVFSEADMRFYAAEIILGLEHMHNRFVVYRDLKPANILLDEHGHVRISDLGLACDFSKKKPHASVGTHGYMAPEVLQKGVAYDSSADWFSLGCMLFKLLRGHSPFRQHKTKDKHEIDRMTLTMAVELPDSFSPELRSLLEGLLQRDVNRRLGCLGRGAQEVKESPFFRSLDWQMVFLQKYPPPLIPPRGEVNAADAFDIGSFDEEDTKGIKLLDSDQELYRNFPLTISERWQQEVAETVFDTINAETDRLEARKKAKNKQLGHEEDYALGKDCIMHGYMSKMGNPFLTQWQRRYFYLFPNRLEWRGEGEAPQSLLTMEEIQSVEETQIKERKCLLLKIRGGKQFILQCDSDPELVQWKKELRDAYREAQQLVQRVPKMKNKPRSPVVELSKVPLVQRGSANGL
core dimer inh = HCV core protein dimerization inhibition; TR-FRET GST/Flag-core106 dimerization, 1536-well; inhibition, % at 5 µM; 300,000 tested, 0.33% active; AID 1899;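 active = inhibition above the mean of all tested compounds plus 3 SD, set per screening campaign, cut at about 45% in these data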
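Assay system: Tagged HCV core106 pair (GST and Flag) | Buffer or medium: KF-containing HEPES buffer, pH 7.45, DTT, CHAPS, BSA | Also added: Eu donor and XL665 acceptor anti-tag antibodies | Dosing: One concentration, 5 µM, in 0.5% DMSO | Timing: 4 h at 22.5 °C | Technique: TR-FRET 671 and 617 nm emission | Repeats: Singlicate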
Starred values were filed as active, the others as inactive; · = not tested or not shown. Shown are actives, neighbours in structure and some others; about 2.2% of the full set was active somewhere.

SMILES	FID counter	GPR7 antagonist	NS3 helicase inh	DAGLB inhibitor	GRK2 inh	core dimer inh
CCC(C)NC(=O)C1CCN(S(=O)(=O)c2cc([N+](=O)[O-])ccc2Cl)CC1 (stereo unspecified)	-5	-11	-6	-1	2	3
Cc1cc(OCC(O)CN2CCCC2)cc(C)c1Cl (stereo unspecified)	12	-11	-13	-1	1	-4
CCSc1nc2sc3c(c2c2nnc(SCC(=O)NCc4ccco4)n12)CCCC3	-23	-9	14	·	3	58*
CC(Sc1nc2ccccc2c(=O)n1CC1CCCO1)C(=O)Nc1ccc(S(N)(=O)=O)cc1 (stereo unspecified)	·	·	·	1	12	-4
N/C(=N\NS(=O)(=O)c1ccc(Cl)cc1)c1ccccn1	·	·	·	-1	41*	6
CCOC(=O)Cn1c(=O)oc2cc(S(=O)(=O)NC3CCCc4ccccc43)ccc21 (stereo unspecified)	-23	28*	2	1	3	-2
CCCC(c1nnnn1Cc1ccc(F)cc1)N1CCN(C2CCCCC2)CC1 (stereo unspecified)	11	33*	-11	0	0	-3
COc1ccc(CNC(=O)CCNS(=O)(=O)c2cc(Br)cnc2N)cc1	-6	5	11	2	1	-11
Cc1ccc(-n2c(SCC(=O)O)nc3sc4c(c3c2=O)CC(C)(C)SC4)cc1	·	·	·	-2	·	·
CC(=O)OCCNc1cc(N2CCN(C)CC2)c2noc3c2c1C(=O)c1ccccc1-3	15	0	5	5	·	·
CC1(O)C(=O)C=C2C=C(c3ccc(C#N)cc3)OC=C2C1=O (stereo unspecified)	·	·	·	·	0	55*
NS(=O)(=O)c1ccc(NC(=O)COC(=O)CCNC(=O)NC23CC4CC(CC(C4)C2)C3)cc1	-16	17*	-2	2	0	-4
O=C(c1ccco1)N1CCN(Cc2nnc(-c3ccccc3)o2)CC1	-5	-15	5	-2	0	5
CC(C)[C@H](NC(=O)c1ccccc1Cl)C(=O)OCC(=O)NCc1ccc2c(c1)OCO2	·	·	·	2	42*	·
C/C(=N\NC(=O)C1CC1)c1ccc(N2CCOCC2)cc1	-9	17*	0	-2	0	-1
COc1ccc(C(=O)COC(=O)c2cccnc2Cl)c(OC)c1	-13	-3	7	-1	0	68*
CCN(C1CCCCC1)S(=O)(=O)c1ccc(S(=O)(=O)NCc2ccncc2)cc1	-13	21*	10	0	2	-2
CN(C)C(=O)C1CCC(=O)N1Cc1cccs1 (stereo unspecified)	1	16*	-11	-1	0	5
Nn1c(=O)[nH]c2ccccc2c1=O	-1	-6	1	-1	3	-2
CCCCCCCC[n+]1cccc2c3ccccc3ccc21	13	67*	-33	2	0	3
CC(=O)NC1CC2CCCC(C1)N2C(=O)Nc1cccc(C(C)=O)c1 (stereo unspecified)	·	·	·	-3	·	·
COc1ccc(C2CC(=O)C(C=NCCN3CCN(C(C)=O)CC3)=C(O)C2)cc1 (stereo unspecified)	-12	-8	1	-3	0	2
O=C(Nc1cccc(-c2ccc(N3CCOCC3)nn2)c1)c1cccc(Cl)c1	·	·	·	-9	·	·
CCCCN(CCCC)CC(O)COc1ccccc1C(=O)Nc1ccccc1 (stereo unspecified)	23	20*	-16	-7	0	0
N#CCCN(C(=O)CSc1ncccn1)c1ccc2c(c1)OCCO2	·	·	·	-2	0	·
C#CCOCCOCCOCCNc1nc(N2CCN(C(=O)[C@H]([C@@H](C)CC)n3cc([C@@H](N)CC(C)C)nn3)CC2)nc(N2CCN(C(=O)[C@H](CCCCN)n3cc([C@@H](N)C(C)CC)nn3)CC2)n1 (stereo partly specified)	45*	-16	-70	-2	0	-9
CCOc1cccc(/C(O)=C2/C(=O)C(=O)N(Cc3cccnc3)C2c2ccco2)c1 (stereo unspecified)	-18	-5	8	0	0	13
O=C(c1ccccc1)c1coc2c1C(=O)c1ccccc1C2=O	1	-9	11	21	2	1
COc1ccc(C)cc1NS(=O)(=O)c1ccc(NC(=O)CN(c2cc([N+](=O)[O-])ccc2C)S(C)(=O)=O)cc1	9	17	-27	1	0	3
